Assay [1] has as its system HL-60. The assay is described as follows: Induction of human HL60 cell differentiation by NBT reduction assay. It is filed as functional, cell-based. Summed up: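 HL-60 cells in RPMI1640 with 5% FBS were seeded at about 8 × 10⁴ cells/mL and given compound from a 2 mM ethanol stock (final ethanol below 0.5%) for 4 days. Differentiation was scored by NBT reduction: 20 min at 37 °C with 0.2% NBT and 200 ng/mL TPA, counting formazan-positive cells among at least 200. EC₅₀ is the concentration differentiating 50% of cells with compound alone.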

Assay [2] relates to HL-60. As to the kind of experiment: Inhibition of Am80-induced cell differentiation in human HL60 cells by NBT reduction assay. It is filed as functional, cell-based. In a few lines: (§1)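 Cells were co-treated with 3.3 × 10⁻¹⁰ M Am80 plus test compound (ethanol, final below 0.5%), seeded at about 8 × 10⁴ cells/mL in RPMI1640 with 5% FBS, and held 4 days. The percentage of differentiated cells was determined by NBT/TPA reduction (20 min, 37 °C), counting at least 200 cells.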

Assay [3] relates to HL-60. As to the kind of experiment: Inhibition of Am80-induced cell differentiation in human HL60 cells at 1 x 10^-6 M after 4 days by NBT reduction assay. It counts as functional. The following applies: HL-60, 96 h. In a few lines: as §1
For assay [4], the system named is HL-60. The assay is described as follows: Inhibition of Am80-induced cell differentiation in human HL60 cells at 1 x 10^-7 M after 4 days by NBT reduction assay. It counts as functional. As to conditions: HL-60, 96 h. Summed up: as §1
Assay [5] concerns the target Retinoic acid receptor beta (Homo sapiens) (UniProt P10826). As to the kind of experiment: Antagonist activity at human RARbeta expressed in COS-1 cells assessed as inhibition of Am80-induced transactivation by luciferase reporter gene assay.
Assay [6] has as its system Retinoid X receptor beta (Mus musculus). The assay is described as follows: Antagonist activity at mouse RXRbeta expressed in COS-1 cells assessed as inhibition of PA024-induced transactivation by luciferase reporter gene assay. In general terms: Reporter assays use an easily measured gene product as a stand-in for the process of interest.
Assay [7] concerns the target Retinoic acid receptor alpha (Homo sapiens) (UniProt P10276). The assay is described as follows: Antagonist activity at human RARalpha expressed in COS-1 cells assessed as inhibition of Am80-induced transactivation by luciferase reporter gene assay.
Assay [8] addresses Retinoic acid receptor gamma (Homo sapiens) (UniProt P13631). The assay is described as follows: Antagonist activity at human RARgamma expressed in COS-1 cells assessed as inhibition of ATRA-induced transactivation by luciferase reporter gene assay.
The target in assay [9] is Retinoic acid receptor RXR-alpha (Mus musculus) (UniProt P28700). As to the kind of experiment: Antagonist activity at mouse RXRalpha expressed in COS-1 cells assessed as inhibition of PA024-induced transactivation by luciferase reporter gene assay.
The test system of assay [10] is Retinoid X receptor gamma (Mus musculus). The assay is described as follows: Antagonist activity at mouse RXRgamma expressed in COS-1 cells assessed as inhibition of PA024-induced transactivation by luciferase reporter gene assay.
The test system of assay [11] is HL-60. As to the kind of experiment: Synergistic induction of human HL60 cell differentiation in presence of RAR agonist Am80 at 1 X 10^-10 M. It is filed as functional. Summed up:
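Synergy was tested in HL-60 cells given test compound together with 1 × 10⁻¹⁰ M Am80 for 4 days, with each agent also assayed alone. Differentiation was scored by NBT reduction (0.2% NBT, 200 ng/mL TPA, 20 min, 37 °C; ≥200 cells). SEC₅₀ is the concentration giving 50% differentiated cells in the presence of Am80.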

Activity calls are given as the source filed them. No cut-off for these calls is given here.

As a reminder, the EC50 is the midpoint of the concentration-response curve.

Chain of Retinoic acid receptor alpha (Homo sapiens) (P10276 whole entry, looked up): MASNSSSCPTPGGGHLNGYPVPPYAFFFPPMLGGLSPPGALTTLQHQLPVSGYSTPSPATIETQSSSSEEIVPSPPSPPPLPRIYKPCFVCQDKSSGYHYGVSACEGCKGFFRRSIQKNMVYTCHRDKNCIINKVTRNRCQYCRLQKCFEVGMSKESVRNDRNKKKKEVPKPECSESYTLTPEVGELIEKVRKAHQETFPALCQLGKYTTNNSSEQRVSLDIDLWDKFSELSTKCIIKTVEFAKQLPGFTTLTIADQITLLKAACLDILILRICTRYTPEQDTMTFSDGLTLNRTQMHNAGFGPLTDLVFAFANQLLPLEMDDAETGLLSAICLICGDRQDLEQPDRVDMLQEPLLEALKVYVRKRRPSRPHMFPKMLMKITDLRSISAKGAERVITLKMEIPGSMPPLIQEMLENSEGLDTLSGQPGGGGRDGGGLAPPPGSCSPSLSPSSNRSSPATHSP
Chain of Retinoic acid receptor gamma (Homo sapiens) (P13631 whole entry, looked up): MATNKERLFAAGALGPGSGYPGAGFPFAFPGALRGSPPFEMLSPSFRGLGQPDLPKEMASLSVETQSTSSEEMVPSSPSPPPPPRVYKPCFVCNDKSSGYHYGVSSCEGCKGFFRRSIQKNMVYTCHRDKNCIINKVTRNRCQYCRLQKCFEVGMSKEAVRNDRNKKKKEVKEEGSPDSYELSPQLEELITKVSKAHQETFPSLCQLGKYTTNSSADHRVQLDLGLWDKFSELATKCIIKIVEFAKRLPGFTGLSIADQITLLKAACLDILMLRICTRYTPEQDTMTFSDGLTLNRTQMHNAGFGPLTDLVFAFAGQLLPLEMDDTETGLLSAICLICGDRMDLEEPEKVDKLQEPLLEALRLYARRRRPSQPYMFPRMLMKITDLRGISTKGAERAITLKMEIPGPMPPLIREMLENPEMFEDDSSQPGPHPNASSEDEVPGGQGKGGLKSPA
Chain of Retinoic acid receptor beta (Homo sapiens) (P10826 whole entry, looked up): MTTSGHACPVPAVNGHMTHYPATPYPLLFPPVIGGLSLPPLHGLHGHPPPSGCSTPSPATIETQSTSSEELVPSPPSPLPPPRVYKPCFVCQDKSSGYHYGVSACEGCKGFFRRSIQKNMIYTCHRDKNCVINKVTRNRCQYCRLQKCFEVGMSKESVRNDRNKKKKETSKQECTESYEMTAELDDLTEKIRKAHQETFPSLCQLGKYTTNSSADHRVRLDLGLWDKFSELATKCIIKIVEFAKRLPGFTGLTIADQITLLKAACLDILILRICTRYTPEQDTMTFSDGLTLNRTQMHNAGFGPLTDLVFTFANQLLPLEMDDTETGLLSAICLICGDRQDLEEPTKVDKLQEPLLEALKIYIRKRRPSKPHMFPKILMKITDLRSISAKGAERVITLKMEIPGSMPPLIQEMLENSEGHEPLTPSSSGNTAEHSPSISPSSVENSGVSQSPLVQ
Chain of Retinoic acid receptor RXR-alpha (Mus musculus) (P28700 whole entry, looked up): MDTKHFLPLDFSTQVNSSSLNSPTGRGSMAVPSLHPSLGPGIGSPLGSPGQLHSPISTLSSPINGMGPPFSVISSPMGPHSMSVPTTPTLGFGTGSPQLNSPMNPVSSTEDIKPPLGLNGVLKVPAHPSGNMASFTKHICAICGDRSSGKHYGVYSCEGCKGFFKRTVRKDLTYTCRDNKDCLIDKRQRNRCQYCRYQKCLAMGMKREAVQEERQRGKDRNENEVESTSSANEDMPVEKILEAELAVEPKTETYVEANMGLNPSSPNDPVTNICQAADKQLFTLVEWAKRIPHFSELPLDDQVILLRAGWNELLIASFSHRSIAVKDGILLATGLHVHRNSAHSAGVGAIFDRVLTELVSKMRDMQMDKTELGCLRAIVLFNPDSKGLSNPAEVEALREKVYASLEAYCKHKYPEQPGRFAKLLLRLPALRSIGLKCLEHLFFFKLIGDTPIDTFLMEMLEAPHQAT

Take `CC1(C)CCC(C)(C)c2cc(N(Cc3ccccc3-c3ccccc3)c3ccc(C(=O)O)cc3)ccc21`: the outcome in the assay with HL-60 [1] was inactive. Further, the inhibition result with HL-60 [2] is “Dose-dependent effect”. Further, the Differentiated cells % at 1 µM in the assay with HL-60 [3] was under 10%. Besides, in the assay with HL-60 [4], the Differentiated cells % at 0.1 µM stood at 10%.
On to `CCCCCCCN(c1ccc(C(=O)O)cc1)c1ccc2c(c1)C(C)(C)CCC2(C)C`, for which the result in the assay with HL-60 [1] was inactive. For the same compound, the inhibition result (in the assay with HL-60 [2]; in assay [5]; in [7]; in assay [8]) was “Dose-dependent effect” each time. The Differentiated cells % at 1 µM in the assay with HL-60 [3] was under 10%. For the same compound, the inhibition result in assay [6], in assay [9] and in assay [10] was “inactive” each time.
Consider `CC1(C)CCC(C)(C)c2cc(N(Cc3ccc4ccccc4c3)c3ccc(C(=O)O)cc3)ccc21`, for which, in the assay with HL-60 [1], the result was inactive. In the assay on HL-60 [2], the inhibition result was “Dose-dependent effect”. The compound further returned a Differentiated cells % at 1 µM with HL-60 [3] of under 10%. Also, the Differentiated cells % at 0.1 µM with HL-60 [4] is 30%.
On to `CCCCCCCCN(c1ccc(C(=O)O)cc1)c1ccc2c(c1)C(C)(C)CCC2(C)C`, for which the result in the assay with HL-60 [1] was inactive. The inhibition result in the assay with HL-60 [2] was “Dose-dependent effect”. In the assay with HL-60 [3], this compound had a Differentiated cells % at 1 µM of under 10%.
On to `CCOc1c(F)c(F)c(CN(c2ccc(C(=O)O)cc2)c2ccc3c(c2)C(C)(C)CCC3(C)C)c(F)c1F`, for which the result in the assay with HL-60 [1] was inactive. For the same compound, the inhibition result (in the assay on HL-60 [2]; in assay [5]; in [7]; in [8]) was “Dose-dependent effect” in each case. This compound gave a Differentiated cells % at 1 µM in the assay on HL-60 [3] of under 10%. This compound came in with a Differentiated cells % at 0.1 µM in the assay with HL-60 [4] of under 10%. Further, the inhibition result in assay [6], in assay [9] and in assay [10] was “inactive” in each case.
`CC1(C)CCC(C)(C)c2cc(Nc3ccc(C(=O)O)cc3)ccc21`: the SEC50 in the assay with HL-60 [11] amounted to 2 ×10⁻⁸ M. The EC50 in the assay on HL-60 [1] (Homo sapiens, HL-60, read-out: EC50) came to 680 nM.
As for `CC1(C)CCC(C)(C)c2cc(N(Cc3ccc(C(F)(F)F)cc3)c3ccc(C(=O)O)cc3)ccc21`, the result with HL-60 [1] was inactive. In addition, in the assay with HL-60 [2], the inhibition entry is “Dose-dependent effect”. This compound also had a Differentiated cells % at 1 µM with HL-60 [3] of under 10%.
Regarding `CC1(C)CCC(C)(C)c2cc(N(CC3CC3)c3ccc(C(=O)O)cc3)ccc21`, the SEC50 in the assay with HL-60 [11] is recorded as 8.1 ×10⁻¹⁰ M. For the same compound, the EC50 entry in the assay with HL-60 [1] (hl-60) is recorded as “Not Active”.
Consider `CC1(C)CCC(C)(C)c2cc(N(Cc3ccccc3)c3ccc(C(=O)O)cc3)ccc21`, for which the result with HL-60 [1] was inactive.
Consider `Cc1ccc(CN(c2ccc(C(=O)O)cc2)c2ccc3c(c2)C(C)(C)CCC3(C)C)cc1`, for which, in the assay on HL-60 [1], the result was inactive. Besides, the inhibition entry with HL-60 [2] was “Dose-dependent effect”. Moreover, the Differentiated cells % at 1 µM in the assay with HL-60 [3] was under 10%.

Source of the values: ChEMBL document CHEMBL1764950, “Diphenylamine-based retinoid antagonists: regulation of RAR and RXR function depending on the N-substituent” (Bioorg Med Chem, 2011).
